{"data": "Measurements collected from several papers", "MAPK14": "Mitogen-activated protein kinase 14 (MAPK14, Homo sapiens, UniProt Q16539)", "MAPK14 T106M": "Mitogen-activated protein kinase 14 (MAPK14, Homo sapiens, UniProt Q16539, T106M)", "note": "Lines come from different studies, so protocols differ."}
{"SMILES": "O=C(Nc1cnn(-c2csc(C(=O)NC3COC3)c2)c1)Nc1c(F)cccc1Cl", "target": "MAPK14", "test": "enzyme activity, inhibitor", "conditions": "5 µM", "measurement": "remaining activity", "value": "105%"}
{"SMILES": "c1ccc(CNc2nc(N3CCOc4ccccc43)nc3c2CCCC3)cc1", "target": "MAPK14", "test": "target engagement in cells, inhibitor, chemoproteomics", "conditions": "20 mM", "measurement": "inhibition", "value": "6.3%"}
{"SMILES": "CN([C@@H]1CCc2c(CC(=O)O)c3cc(S(C)(=O)=O)ccc3n2C1)S(=O)(=O)c1ccc(F)cc1", "target": "MAPK14", "test": "cell-free assay, competition with immobilised ligand", "conditions": "1 µM", "measurement": "remaining binding", "value": "100%"}
{"SMILES": "CCN(CC)CCNC(=O)c1c(C)[nH]c(/C=C2\\C(=O)Nc3ccc(F)cc32)c1C", "target": "MAPK14 T106M", "test": "enzyme activity, inhibitor", "conditions": "10 µM", "measurement": "inhibition", "value": "9%"}
{"SMILES": "c1nc2c(Nc3ccc4c(c3)OCCO4)nc(Nc3ccc4c(c3)OCCO4)nc2[nH]1", "target": "MAPK14", "test": "enzyme activity, inhibitor", "conditions": "10 µM", "measurement": "activity vs control", "value": "90%"}
{"SMILES": "FC(F)c1nc2ccccc2n1-c1nc(N2CCOCC2)nc(N2CCOCC2)n1", "target": "MAPK14", "test": "enzyme activity, inhibitor", "conditions": "10 µM", "measurement": "remaining activity", "value": "89%"}
{"SMILES": "CC(C)(O)c1cncc(-c2nc3ccc(F)cc3n2C2CC2)c1", "target": "MAPK14", "test": "cell-free assay, competition with immobilised ligand", "conditions": "1 µM", "measurement": "remaining binding", "value": "100%"}
{"SMILES": "Nc1ncnc2occ(-c3ccc(NC(=O)Nc4cc(C(F)(F)F)ccc4F)cc3)c12", "target": "MAPK14", "test": "cell-free assay, inhibitor", "conditions": "20 µM", "measurement": "remaining signal", "value": "0%"}
{"SMILES": "Cc1ccc(NC(=O)c2ccc(C)c(C(F)(F)F)c2)cc1C#Cc1nn(C2CCC(O)CC2)c2ncnc(N)c12 (centres unmarked)", "target": "MAPK14", "test": "cell-free assay", "conditions": "10 µM", "measurement": "remaining signal", "value": "3%"}
{"SMILES": "Cc1cc(NC(=O)c2cccc(S(F)(F)(F)(F)F)c2)cc(-n2ccn3nc(-c4cccnc4)cc23)c1", "target": "MAPK14", "test": "cell-free assay, competition with immobilised ligand", "conditions": "1 µM", "measurement": "remaining binding", "value": "100%"}
{"SMILES": "C#Cc1cccc(Nc2ncnc3cc(OCCOC)c(OCCOC)cc23)c1", "target": "MAPK14", "test": "cell-free assay", "conditions": "0.5 µM", "measurement": "remaining signal", "value": "95.3%"}
{"SMILES": "Cc1cnc(NC2CCOCC2)nc1-n1cnc(C(=O)NC(CN)c2cc(F)cc(Cl)c2)c1 (centres unmarked)", "target": "MAPK14 T106M", "test": "enzyme activity, inhibitor, radiometric", "conditions": "1 µM", "measurement": "remaining activity", "value": "55%"}
{"SMILES": "CN(C)C1CCN(CC#Cc2nn(C3CCCC3)c3nc(NCc4ccccc4)ncc23)C1 (centres unmarked)", "target": "MAPK14", "test": "enzyme activity, inhibitor, FRET", "conditions": "10 µM", "measurement": "inhibition", "value": "4%"}
{"SMILES": "CC(C)(C)C(=O)c1sc(NC2CCCCC2)nc1N", "target": "MAPK14", "test": "enzyme activity, inhibitor", "conditions": "10 µM", "measurement": "remaining activity", "value": "102%"}
{"SMILES": "N#CCCc1ccc2c(c1)-c1[nH]c3ccc([N+](=O)[O-])cc3c1CC(=O)N2", "target": "MAPK14", "test": "cell-free assay", "conditions": "0.5 µM", "measurement": "remaining signal", "value": "91.8%"}
{"SMILES": "Cc1cc(NC(=O)c2cccc3cc(-c4cccc5[nH]nc(N)c45)ccc23)ccc1F", "target": "MAPK14", "test": "enzyme activity, inhibitor", "conditions": "0.1 µM", "measurement": "activity vs control", "value": "85%"}
{"SMILES": "O=C(NS(=O)(=O)c1ccc(NCC2CCOCC2)c([N+](=O)[O-])c1)c1ccc(N2CCN(Cc3ccc(C(F)(F)F)cc3-c3ccc(Cl)cc3)CC2)cc1Oc1cnc2[nH]ccc2c1", "target": "MAPK14", "test": "cell-free assay, competition with immobilised ligand", "conditions": "1 µM", "measurement": "remaining binding", "value": "97%"}
{"SMILES": "CC(C)(O)[C@H]1CC[C@H](Nc2ccc3ncc(-c4cccc(C(F)(F)F)c4)n3n2)CC1", "target": "MAPK14", "test": "enzyme activity, inhibitor", "conditions": "1 µM", "measurement": "remaining activity", "value": "86.4%"}
{"SMILES": "CC(C)c1ccc(NC(=O)c2cccs2)c(-c2nc3ccccc3[nH]c2=O)c1", "target": "MAPK14", "test": "enzyme activity, inhibitor", "conditions": "1 µM", "measurement": "activity vs control", "value": "102%"}
{"SMILES": "Cc1nc(Cc2cccc(C(F)(F)F)c2)sc1-c1ccc(C(N)=O)nc1", "target": "MAPK14", "test": "cell-free assay, competition with immobilised ligand", "conditions": "1 µM", "measurement": "remaining binding", "value": "100%"}
{"SMILES": "CC(C)(C)c1nc(-c2cccc(NS(=O)(=O)c3c(F)cccc3F)c2F)c(-c2ccnc(N)n2)s1", "target": "MAPK14", "test": "enzyme activity, inhibitor, radiometric", "conditions": "1 µM", "measurement": "remaining activity", "value": "111%"}
{"SMILES": "Cc1noc([C@H]2C[C@@H](c3ccc(C(F)(F)F)cc3)CN(C(=O)N3CCS(=O)(=O)C3)C2)n1", "target": "MAPK14", "test": "cell-free assay, competition with immobilised ligand", "conditions": "1 µM", "measurement": "remaining binding", "value": "79%"}
{"SMILES": "O=C1NC(=O)c2cc(Nc3ccc(F)cc3)c(Nc3ccc(F)cc3)cc21", "target": "MAPK14", "test": "cell-free assay", "conditions": "0.5 µM", "measurement": "remaining signal", "value": "88.3%"}
{"SMILES": "COc1cc(Nc2cnc(C#N)c(O[C@H](C)CN(C)C)n2)ncc1-c1cnn(C)c1", "target": "MAPK14", "test": "enzyme activity, inhibitor, radiometric", "conditions": "1 µM", "measurement": "remaining activity", "value": "102%"}
{"SMILES": "Oc1ccc(-c2nc(-c3ccncc3)c(-c3ccc(F)cc3)[nH]2)cc1", "target": "MAPK14", "test": "cell-free assay", "conditions": "0.5 µM", "measurement": "remaining signal", "value": "7.42%"}
{"SMILES": "N#CC1(c2ccccn2)CCN(Cc2cc(C(=O)N3CCCC3)c(=O)n3ccccc23)CC1", "target": "MAPK14", "test": "cell-free assay, competition with immobilised ligand", "conditions": "1 µM", "measurement": "remaining binding", "value": "86%"}
{"SMILES": "Cc1ccc(Nc2nccc(N(C)c3ccc4c(C)n(C)nc4c3)n2)cc1S(N)(=O)=O", "target": "MAPK14", "test": "enzyme activity, inhibitor", "conditions": "0.3 µM", "measurement": "inhibition", "value": "6%"}
{"SMILES": "CC1=C(C#N)[C@@H](c2ccc3[nH]nc(C)c3c2)C(C#N)=C(c2ccc(Cl)cc2)N1", "target": "MAPK14", "test": "cell-free assay, competition with immobilised ligand", "conditions": "1 µM", "measurement": "remaining binding", "value": "100%"}
{"SMILES": "CNC(=O)c1cc(Oc2ccc(NC(=O)Nc3ccc(Cl)c(C(F)(F)F)c3)cc2)ccn1", "target": "MAPK14", "test": "enzyme activity, inhibitor", "conditions": "10 µM", "measurement": "inhibition", "value": "84%"}
